eIF4E-4G inh – inhibitors of eIF4E and eIF4G interaction in translation initiation | P63073+Q04637 | TR-FRET eIF4E-eIF4GI(517-606) binding, 2 h | inhibition, % at 21.7 µM | 220,000 compounds, 0.37% hits | AID 782;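 active means inhibition above about 30%, limit read from the data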;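 further: 0% = full FRET control wells and 100% = background wells lacking eIF4GI fragment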
PABP polyA inh – PABP-poly(A) binding inhibition; PABP-poly(A) RNA binding, fluorescence polarization; calls only at 35 µM; 290,000 compounds, 1% hits; AID 2014;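 further: calls also rest on retests at 20 µM and on dose response follow-up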
UBC9 SUMO inh – blocks human SUMOylation mediated by UBC9 | 290,000 compounds, 0.36% hits | P63279 | inhibition, % at 35 µM | HTRF SUMOylation assay, SAE1/SAE2 + UBC9, in vitro; in the data active means inhibition above about 50%, passing the limit was not always enough; inconclusive means no clear call, values can overlap the other calls
Target sequence (P63279 whole entry, looked up): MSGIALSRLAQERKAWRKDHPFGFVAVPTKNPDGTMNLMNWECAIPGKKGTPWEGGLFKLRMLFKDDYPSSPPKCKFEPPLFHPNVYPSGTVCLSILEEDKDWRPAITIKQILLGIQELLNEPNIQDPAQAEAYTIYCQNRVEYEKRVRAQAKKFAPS
MLLE-PAM2 inh – blocks PAM2 peptide binding to the PABP1 MLLE domain. P11940. GST-MLLE / FITC-PAM2 fluorescence polarization. inhibition, % at 20 µM. 360,000 compounds, 0.36% hits. AID 588489; in the data active means inhibition above about 35%, passing the limit was not always enough;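 further: plate controls were DMSO wells with GST-MLLE for no effect and wells lacking GST-MLLE protein for full effect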
eIF4H FP inh – inhibitors of RNA binding by human eIF4H; 290,000 compounds, 0.94% hits; inhibition, % at 35 µM; Q15056; eIF4H fluorescence polarization binding assay;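 further: calls also rest on retests at 20 µM and on dose response follow-up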
HCV core dimer – HCV core protein dimerization inhibition | TR-FRET GST/Flag-core106 dimerization, 1536-well | inhibition, % at 5 µM | 300,000 compounds, 0.33% hits | AID 1899;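 active means inhibition above the mean of all tested compounds plus 3 SD, set per screening campaign, cut at about 45% in these data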
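Material: GST/Flag-tagged HCV core106 proteins. Incubation: 4 h, 22.5 °C incubation. Read-out basis: inhibition (%) from 671 over 617 nm ratio. Measured by: TR-FRET, excitation 340 nm, emission 617 and 671 nm.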
The depositor's hits bear a star; i = inactive; ? = inconclusive; . = no result shown; + = active, no number; [ ] = dose if it differs, or a comment. A selection: hits, their analogues and other compounds. The true share with any hit is near 1.8%. Unless noted, how the calls were made is not given here.

SMILES | eIF4E-4G inh | PABP polyA inh | UBC9 SUMO inh | MLLE-PAM2 inh | eIF4H FP inh | HCV core dimer
CC1C2C(C)N(C)C(=O)N(C)C2N(C)C(=O)N1C (stereo not drawn) | 2.5 | i | 16.6 | 53.5* | 32.3 | -1.4
CC(=O)OCCC(NS(=O)(=O)OCC(Cl)(Cl)Cl)c1ccccc1 (stereo not drawn) | . | i | -13.6 | -0.8 | -12.3 | -12.6
COc1cccc(CC(=O)N[C@@H](CCSC)c2nc3ccccc3[nH]2)c1 | 1.0 | i | 9.5 | 10.1 | -11.3 | -0.3
CCCC[C@@H]1CCCO[C@@](C(=O)NCc2ccc(C)o2)(C(F)(F)F)C1 | . | . | . | -15.0 | . | 7.2
O=C(Nc1ccccc1)c1ccccc1NS(=O)(=O)c1ccc(Cl)s1 | -4.6 | i | 2.1 | 1.6 | 3.2 | 18.5
Cc1c(/C=C(\C#N)C(=O)NCc2ccccc2)cc(C#N)n1C | . | i | 10.9 | 0.9 | -3.3 | 0.6
CCOc1ccccc1N(C)S(=O)(=O)c1ccc2c(c1)CCN2C(=O)CCC(=O)O | . | i | -14.2 | 5.4 | -8.8 | 2.0
COC(=O)c1ccccc1NC(=O)c1ccc2nccnc2c1 | 11.6 | + | 17.9 | -21.1 | 54.5 | 51.1*
CC(=O)OC(C(=O)NCc1ccco1)c1ccncc1 (stereo not drawn) | 4.1 | i | 8.2 | 1.4 | -1.2 | -0.8
CCOC(=O)c1cc(S(=O)(=O)N2CCC(C)CC2)cn1C | . | . | . | -4.5 | . | -7.1
O=C(O)CN1C(=O)/C(=C\c2ccc(OC(=O)c3ccco3)cc2)SC1=S | . | i | 16.5 | -28.3 | -6.9 | -3.2
COc1c(F)c(F)c(C(=O)Nc2ccccc2N2CCN(C(C)=O)CC2)c(F)c1F | 7.2 | i | 6.0 | 2.6 | -5.1 | 47.3*
CCNC(=S)N/N=C/c1cn(Cc2ccc(F)cc2)c2ccccc12 | 2.2 | + | -23.9 | 8.3 | 81.9* | 10.6
CC(C)c1nnc(NC(=O)CS(=O)(=O)Cc2ccccc2)s1 | -0.2 | i | 7.1 | 41.1* | -2.3 | 1.9
Cc1cccnc1NC(=S)NC(=O)c1oc2ccccc2c1C | . | i | 9.2 | 40.2* | 2.7 | -2.7
Cc1cccc(N2CC(C(=O)Nc3nnc(SCC(=O)NCC4CCCO4)s3)CC2=O)c1 (stereo not drawn) | . | i | 5.3 | -52.2 | 25.7 | 65.1*
CCOC(=O)c1csc(NC(=O)CCS(=O)(=O)c2ccc(Cl)cc2)n1 | . | . | . | 18.5 | . | .
CS(=O)(=O)N1Cc2ccccc2CC1C(=O)O (stereo not drawn) | 0.2 | + | 6.7 | 12.1 | ? | -3.2
O=C(COC(=O)c1ccc2c(c1)OCO2)Nc1nc(-c2ccccc2)cs1 | -3.7 | + | -12.0 | -2.0 | 1.7 | 25.7
O=C1NC(c2cccc3ccccc23)Nc2ccccc21 (stereo not drawn) | . | . | . | -5.1 | . | .
CCOC(=O)C1(C)CCN1C(=O)c1ccc(C)cc1 (stereo not drawn) | . | . | . | -11.6 | . | .
CCOc1ccc(C)cc1S(=O)(=O)n1cnc2ccccc21 | . | i | 8.4 | -10.7 | 12.1 | -13.0
CC(=O)c1ccc(N(CC(=O)NC2CCCCC2)C(=O)c2csnn2)cc1 | . | i | 11.2 | 4.8 | -0.8 | -2.5
Oc1c(Cl)cc(Cl)cc1/C=N/NC(=S)NC1CC2C=CC1C2 (stereo not drawn) | 2.0 | i | 55.3* | 2.3 | 20.6 | 10.8
CN1C(=O)CC(Nc2cccc3cccc(N)c23)C1=O (stereo not drawn) | 1.5 | i | 89.7* | 16.3 | ? | -5.1
SMILES | eIF4E-4G inh | PABP polyA inh | UBC9 SUMO inh | MLLE-PAM2 inh | eIF4H FP inh | HCV core dimer
O=C(O)c1cnc2ccc(Cl)cc2n1 | . | . | . | 0.3 | . | .
O=C(CC1Nc2cccc3cccc(c23)NC1=O)Nc1ccc(F)cc1 (stereo not drawn) | 1.1 | i | 67.9* | 11.9 | ? | -14.4
Cc1occc1C(=O)NCc1ccco1 | -0.6 | + | 10.5 | -3.6 | 57.8* | 1.7
CC(C)N1CC=C2C(C#N)=C(N)C(C#N)(C#N)C(c3ccccc3)C2C1 (stereo not drawn) | 2.3 | ? | 23.6 | 141.6 | ? | -5.4
O=C(CNC(=O)c1ccccc1F)N/N=C/c1cc(Br)ccc1OC(=O)/C=C/c1ccco1 | -1.3 | i | 34.8 | -21.3 | 83.7* | 7.8
COc1cc(C(=O)NNC(=O)C2CC=CCC2C(=O)O)cc(OC)c1OC (stereo not drawn) | 30.5*[fluorescence artefact?] | i | 20.5 | 11.8 | -7.4 | -3.1
CC(=O)Nc1sc(C)c(C)c1C(=O)OC(C)C | 0.2 | i | 2.1 | 9.4 | -2.0 | -11.3
CC(=O)Nc1ccc(SCC(=O)NC(=O)c2ccccc2Br)cc1 | . | . | . | 43.8* | . | .
O=C(O)c1cccc(Cn2c(Cl)c(/C=N/NC(=O)c3cc4ccccc4cc3O)sc2=O)c1 | 6.2 | + | . | -118.2 | 102.4* | 13.3
COc1cc(OCC(=O)NC(C)C)cc2c1C(=O)O[C@@H](C)CCCC(=O)CCCCC2 | . | i | -2.0 | -0.8 | -1.4 | -9.7
O=C(O)CN1C(=O)/C(=C\c2ccccc2OCc2ccc(Cl)cc2)SC1=S | . | i | -4.1 | 23.2 | 3.8 | 15.2
Cc1ccc(C(=O)NCCc2nnc3ccc(NCc4ccc5c(c4)OCO5)nn23)cc1 | . | i | 9.8 | 5.5 | -14.2 | 0.5
CC(=O)NN1C(=O)/C(=C\c2ccc(O)cc2)SC1=S | 1.5 | ? | 10.3 | -109.2 | ? | -17.5
Cc1ccnc(NC(=O)Cc2ccc(F)cc2)n1 | 85.0* | i | 10.9 | -14.2 | -6.9 | 2.5
CCCCc1c(O)c2ccccc2n(CCCC)c1=O | -4.6 | i | -5.7 | 8.4 | 6.9 | 4.0
C=CCn1c(SCC(=O)Nc2ccc(-c3nc4ccc(C)cc4s3)cc2)nnc1-c1ccccc1 | 32.8*[fluorescence artefact?] | i | 25.9 | -39.9 | 47.4 | 24.8
O=C(O)CCC(=O)N1N=C(c2ccco2)CC1c1cccs1 (stereo not drawn) | 8.3 | + | 23.0 | 12.9 | 75.8* | -5.5
C/C(=C/C(=O)NCc1ccccc1)C(=O)O | 0.1 | i | 52.5* | -2.7 | -6.1 | 3.5
O=C(Nc1ccc(F)cc1)c1csc(Cc2ccccc2)n1 | -1.4 | i | -11.1 | -6.6 | 5.5* | 5.9
CC(NC(=O)C(C)N1CCN(S(=O)(=O)c2ccccc2)CC1)c1ccccc1 (stereo not drawn) | . | . | . | 1.8 | . | .
COc1ccccc1-c1ccc2c(c1)O[C@@H](CN(C)C(=O)c1ccncc1)[C@H](C)CN([C@@H](C)CO)S2(=O)=O | . | . | . | -5.2 | . | .
Cc1ccsc1/C=C1/CN(C)Cc2c1nc1ccccc1c2C(=O)O | 2.7 | i | 21.2 | 9.5 | 27.3 | -4.5
N#CC1=C(N)C2=CCCC[C@H]2[C@H](c2ccc(Br)cc2)C1(C#N)C#N | 2.2 | i | 2.6 | 14.9 | 51.0 | 9.3
CC(=O)NNC(=O)CN1C(=O)/C(=C/c2ccccc2)SC1=S | -3.8 | i | 26.5 | 50.1* | 3.4 | -2.1
Oc1ccccc1N=Cc1c(O)ccc2ccccc12 | 0.9 | + | 50.8 | -65.1 | 85.5 | .
COc1cc(NC(C)CCCNC(C)C)c2ncccc2c1OC (stereo not drawn) | . | . | . | 43.8* | . | .
